# Test results published in ChEMBL document CHEMBL1133526, “Molecular simplification of 1,4-diazabicyclo[4.3.0]nonan-9-ones gives piperazine derivatives that maintain high nootropic activity” (2000).
# Values joined by “and” are separate entries in the source; they are usually repeats but may differ in a detail not shown here. Equal entries are not always repeated.
# Experiments:
# Assay type in all cases: functional
# [1] = system: Mus musculus; experiment: Minimum effective dose administered subcutaneously in mouse passive avoidance test; details: sc, read-out: MED
# How it was run: (§1)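 Mouse passive avoidance with scopolamine-induced amnesia (1.5 mg/kg ip after training; 40 cm fall into 10 °C water as punishment). Compounds are given sc in 1:10 dilution steps 20 min before training, in saline or DMSO/H2O. […] Piracetam is the ip reference.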
# [2] = system: Mus musculus; experiment: Effect of 0.1 mg/kg compound on Amnesia induced by diphenhydramine (20 mg/Kg) in mouse passive Avoidance test on 2 nd day (no. of animals = 12)
# How it was run: (§2)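 Mouse passive avoidance. Compound is given ip 20 min before training. Diphenhydramine (20 mg/kg ip) or baclofen (2 mg/kg ip) is injected immediately after training. Entry latency into the dark, water-pitfall compartment is measured on day 1 and 24 h later, capped at 120 s. Compared with amnesic-only mice.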
# [3] = system: Mus musculus; experiment: Effect of 0.1 mg/kg compound on Amnesia induced by diphenhydramine (20 mg/Kg) in mouse passive Avoidance test on 2 nd day (no. of animals = 11); how it was run: as §2
# [4] = system: Mus musculus; experiment: Effect of 0.1 mg/kg compound on Amnesia induced by Baclofen (2 mg/Kg ip) in mouse passive Avoidance test on 1 st day at 0.1 mg/kg, ip; how it was run: as §2
# [5] = system: Mus musculus; experiment: Nootropic effect of the compound, when administered subcutaneously, on mouse passive Avoidance test, using Scopolamine as Amnesic drug on 2 nd day
# [6] = system: Mus musculus; experiment: Effect of 0.1 mg/kg compound on Amnesia induced by diphenhydramine (20 mg/Kg) in mouse passive Avoidance test on 1st day; (no. of animals = 11); how it was run: as §2
# [7] = system: Mus musculus; experiment: Minimum effective dose administered subcutaneously in mouse, activity given with reference to piracetam; details: for minimal effective dose: Mus musculus, sc, read-out: MED; how it was run: as §1
# [8] = species on record: Mus musculus; experiment: (§3) Change in entry latency expressed as [(entry latency on day 2)-(entry latency on day 1)]
# How it was run: (§4)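 Mouse passive avoidance test using a light/dark box. Entering the dark side drops the mouse 40 cm into 10 °C water. Training is on day 1 and retention 24 h later. Test drug is given sc 20 min before training, in saline or DMSO/H2O vehicle. […] Mice not entering within 60 s are excluded. Retention latency is capped at 120 s. Δ = day 2 − day 1 latency.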
# [9] = system: Mus musculus; experiment: Effect of 0.1 mg/kg compound in the presence of saline on Amnesia in mouse passive Avoidance test on 1st day
# How it was run: (§5)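 Mouse passive avoidance without an amnesic agent. Compound is given ip at 0.1 mg/kg 20 min before training, followed by saline. Entry latency into the dark compartment (punishment: 40 cm fall into 10 °C water) is recorded on day 1 and in retention 24 h later, capped at 120 s. Compared with saline controls.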
# [10] = system: Mus musculus; experiment: Effect of 0.1 mg/kg compound on Amnesia induced by diphenhydramine (20 mg/Kg) in mouse passive Avoidance test on 1st day (no. of animals = 12); how it was run: as §2
# [11] = system: Mus musculus; experiment: Nootropic effect of the compound, when administered subcutaneously, on mouse passive Avoidance test, using Scopolamine as Amnesic drug on 1 st day
# [12] = system: Mus musculus; experiment: Effect of 0.1 mg/kg compound in the presence of saline on Amnesia in mouse passive Avoidance test on 2nd day, ip; details: route intraperitoneal; how it was run: as §5
# [13] = system: Mus musculus; experiment: Effect of compound on Amnesia induced Clonidine (0.125 mg/kg) in mouse passive Avoidance test on 2 nd day at 0.1 mg/kg, ip; details: route intraperitoneal
# How it was run: (§6)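 Mouse passive avoidance. Compound is given ip 20 min before training. Clonidine (0.125 mg/kg ip) is injected 60 min before training. Entry latency into the dark compartment (40 cm fall into 10 °C water) is measured on day 1 and 24 h later, capped at 120 s. Compared with clonidine-only mice.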
# [14] = system: Mus musculus; experiment: Effect of compound on Amnesia induced Clonidine (0.125 mg/kg) in mouse passive Avoidance test on 1st day at 0.1 mg/kg, ip; details: route intraperitoneal; how it was run: as §6
# [15] = species on record: Mus musculus; experiment: Change in entry latency expressed as [(latency on day 2)-(latency on day 1)]; how it was run: as §4
# [16] = system: Mus musculus; experiment: Effect of compound on Amnesia induced by Baclofen (2 mg/Kg ip) in mouse passive Avoidance test on 2 nd day at 0.1 mg/kg, ip; details: route intraperitoneal; how it was run: as §2
# [17] = system: Mus musculus; experiment: Minimum effective dose administered subcutaneously in mouse, activity given with reference to piracetam, dose administered is limited by solubility problems; details: sc, read-out: MED; how it was run: as §1
# [18] = species on record: Mus musculus; experiment: as §3; remark: listed apart in the source
# [19] = system: Mus musculus; experiment: Minimum effective dose administered intraperitoneally in mouse passive avoidance test; details: ip, read-out: MED
# [20] = system: Mus musculus; experiment: Effect of 0.1 mg/kg compound, when administered intraperitoneally, on Amnesia induced by diphenhydramine (20 mg/Kg) in mouse passive Avoidance test on 2 nd day; details: route intraperitoneal; how it was run: as §2
# [21] = system: Mus musculus; experiment: Effect of 0.1 mg/kg compound, when administered intraperitoneally along with saline, on Amnesia in mouse passive Avoidance test on 2nd day; details: route intraperitoneal; how it was run: as §5
# [22] = system: Mus musculus; experiment: Effect of 0.1 mg/kg compound, when administered intraperitoneally, on Amnesia induced by Baclofen (2 mg/Kg ip) in mouse passive Avoidance test on 2nd day; details: route intraperitoneal; how it was run: as §2
# [23] = system: Mus musculus; experiment: Effect of 0.1 mg/kg compound, when administered intraperitoneally, on Amnesia induced Clonidine (0.125 mg/kg) in mouse passive Avoidance test on 1st day; details: route intraperitoneal; how it was run: as §6
# [24] = system: Mus musculus; experiment: Effect of 0.1 mg/kg compound, when administered intraperitoneally, on Amnesia induced by Baclofen (2 mg/Kg ip) in mouse passive Avoidance test on 1st day; details: route intraperitoneal; how it was run: as §2
# [25] = system: Mus musculus; experiment: Effect of 0.1 mg/kg compound, when administered intraperitoneally along with saline, on Amnesia in mouse passive Avoidance test on 1st day; details: route intraperitoneal; how it was run: as §5
# [26] = system: Mus musculus; experiment: Effect of 0.1 mg/kg compound, when administered intraperitoneally, on Amnesia induced by diphenhydramine (20 mg/Kg) in mouse passive Avoidance test on 1st day; details: route intraperitoneal; how it was run: as §2
# [27] = system: Mus musculus; experiment: Effect of 0.1 mg/kg compound, when administered intraperitoneally, on Amnesia induced by Clonidine (0.125 mg/Kg ip) in mouse passive Avoidance test on 2 nd day; details: route intraperitoneal; how it was run: as §6
# [28] = system: Mus musculus; experiment: Nootropic effect of the compound, when administered subcutaneously, on mouse passive Avoidance test, using Scopolamine as Amnesic drug on 2nd day; how it was run: as §4
Structure (SMILES),minimal effective dose [1] [mg/kg],Entry latency [5] [s],minimal effective dose [7] [mg/kg],Change in entry latency [8],Entry latency [11] [s],further results
CCCC(=O)N1CCN(S(=O)(=O)c2ccc(F)cc2)CC1,> 10,–,–,–,–,–
CCC(=O)N1CCN(C(=O)c2ccccc2)CC1,–,91.5,0.001,71 s and 69.1 s and 68.5 s and 67 s,20.5,Entry latency [2]: 81.4 s; Entry latency [3]: 84.3 s; Entry latency [4]: 17.2 s; Entry latency [6]: 15.8 s; Entry latency [9]: 17.2 s; Entry latency [10]: 14.4 s; Entry latency [12]: 86.3 s; Entry latency [13]: 78.8 s; Entry latency [14]: 15 s; Change in entry latency [15]: 56 s and 63.8 s; Entry latency [16]: 73.2 s
CCC(=O)N1CCN(C(=O)c2ccc(C)cc2)CC1,–,–,–,–,–,minimal effective dose [17]: > 1 mg/kg
CCC(=O)N1CCN(C(=O)c2ccc(Cl)cc2)CC1,–,–,–,–,–,minimal effective dose [17]: > 1 mg/kg
CC1C[C@@H]2CN(C(=O)c3ccccc3)CCN2C1=O (stereo in doubt; exo),–,–,–,–,–,MED [7]: 1 mg/kg
CCCC(=O)N1CCN(C(=O)c2ccc(F)cc2)CC1,–,112,10,92.2 s,19.8,–
CCC(=O)N1CCN(S(=O)(=O)c2ccccc2)CC1,0.1,132,–,–,19,Entry latency [18]: 113 s
CCC(=O)N1CCN(S(=O)(=O)c2ccc(C)cc2)CC1,10,88.6,–,–,16.6,Entry latency [18]: 72 s
CCC(=O)N1CCN(C(=O)c2ccc([N+](=O)[O-])cc2)CC1,–,104.3,1,85.5 s,18.8,–
CCC(=O)N1CCN(C(=O)c2ccc(F)cc2)CC1,–,77.1,30,60.2 s,16.9,–
CN1C2CC(OC(=O)C(CO)c3ccccc3)CC1C1OC12.NC(=O)CN1CCCC1=O (configuration not stated),–,108.8,–,–,17.6,Entry latency [18]: 91.2 s; minimal effective dose [19]: 30 mg/kg
CCC(=O)N1CCN(S(=O)(=O)c2ccc([N+](=O)[O-])cc2)CC1,–,–,–,–,–,minimal effective dose [17]: > 0.1 mg/kg
CC(=O)N1CCN(S(=O)(=O)c2ccc(F)cc2)CC1,–,89,0.01,–,19.8,Entry latency [18]: 69.2 s
CC1C[C@@H]2CN(C(=O)c3ccccc3)CCN2C1=O (stereo in doubt; endo),–,–,1,–,–,–
CC(=O)N1CCN(C(=O)c2ccc(F)cc2)CC1,–,91.1,10,72.6 s,17.5,–
CC(=O)N1CCN(S(=O)(=O)c2ccc(F)cc2)CC1C (configuration not stated),0.1,99.2,–,–,16.6,–
CCCN1CCN(S(=O)(=O)c2ccc(F)cc2)CC1,–,96.7,1,81.4 s,15.3,–
O=C1CCC2CN(S(=O)(=O)c3ccc(F)cc3)CCN12 (configuration not stated),–,–,–,80.2 s and 64.1 s and 66.7 s,–,Entry latency [20]: 95.2 s; Entry latency [21]: 94.5 s; Entry latency [22]: 76.4 s; Entry latency [23]: 14.5 s; Entry latency [24]: 12.3 s; Entry latency [25]: 14.3 s; Entry latency [26]: 15.6 s; Entry latency [27]: 81.2 s; Change in entry latency [15]: 79.6 s
CCC(=O)N1CCN(C(=O)c2ccc(OC)cc2)CC1,–,96.1,10,78.5 s,17.6,–
CCCC(=O)N1CCN(S(=O)(=O)c2ccccc2)CC1,1,85.4,–,70.4 s,15,–
CCCC(=O)N1CCN(C(=O)c2ccccc2)CC1,–,103.6,1,89.8 s,13.8,–
CCC(=O)N1CCN(S(=O)(=O)c2ccc(OC)cc2)CC1,–,–,–,–,–,minimal effective dose [17]: > 1 mg/kg
CCC(=O)N1CCN(Cc2ccccc2)CC1,–,–,10,81.1 s,12.8,Entry latency [28]: 93.9 s
CCCCCC(=O)N1CCN(S(=O)(=O)c2ccc(F)cc2)CC1,1,81.5,–,–,16.6,Entry latency [18]: 64.9 s
CCCCC(=O)N1CCN(S(=O)(=O)c2ccc(F)cc2)CC1,> 0.1,–,–,–,–,–
CC(=O)N1CCN(S(=O)(=O)c2ccccc2)CC1,–,104,0.01,–,17.5,Entry latency [18]: 86.5 s
CCC(=O)N1CCN(S(=O)(=O)c2ccc(F)cc2)CC1,0.01,90.6,–,–,15.9,Entry latency [18]: 74.7 s
CN1[C@@H]2C[C@@H](OC(=O)[C@H](CO)c3ccccc3)C[C@H]1[C@@H]1O[C@@H]12 [SCOPOLAMINE],–,–,–,–,–,minimal effective dose [19]: 1.5 mg/kg
CCC(=O)N1CCN(S(=O)(=O)c2ccc(Cl)cc2)CC1,> 0.1,–,–,–,–,–
